Measurements: ChEMBL document CHEMBL1649209, “Improved murine model of malaria using Plasmodium falciparum competent strains and non-myelodepleted NOD-scid IL2Rgammanull mice engrafted with human erythrocytes” (2009)
Active and inactive are the calls of the source. No cut-off for these calls is given here.

What was measured:
Plasmodium falciparum [1] = experiment: Antimalarial activity against Plasmodium falciparum PfV1S0176/N10 infected in immunodeficient HM-IL2Rgamma null mouse after 7 days; format: functional
Plasmodium falciparum [2] = experiment: Antimalarial activity against Plasmodium falciparum Pf3D70087/N9 infected in immunodeficient HM-beta2 m null mouse after 7 days; format: functional
Plasmodium falciparum [3] = experiment: Antimalarial activity against Plasmodium falciparum Pf3D70087/N9 infected in immunodeficient HM-IL2Rgamma null mouse after 7 days; format: functional
Outline: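 Four-day test in female NOD-scid IL2Rγnull mice engrafted by daily i.p. injections of human erythrocytes. Mice were infected i.v. with 20 × 10^6 Pf3D70087/N9-infected hE, then randomized 3 days later (3/group) and dosed orally once daily for 4 days. Day-7 parasitemia was measured by SYTO-16/TER-119 flow cytometry relative to vehicle. ED90 came from a sigmoid dose-response fit.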

Plasmodium falciparum [4] = experiment: Antimalarial activity against Plasmodium falciparum Pf3D70087/N9 infected in immunodeficient HM-IL2Rgamma null mouse assessed as decreased parasitemia at 50 mg/kg, po for 4 days after 28 days; format: functional, organism-based; parameters: dose 50 mg/kg
Outline: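 Engrafted NOD-scid IL2Rγnull mice each carried about […] Pf3D70087/N9-infected hE. They were dosed orally at 50 mg/kg once daily for four consecutive days. Peripheral blood was checked for parasites up to at least 28 days after treatment ended.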

| SMILES | ED90 (Plasmodium falciparum [1]) [mg/kg] | ED90 (Plasmodium falciparum [2]) [mg/kg] | ED90 (Plasmodium falciparum [3]) [mg/kg] | Activity (Plasmodium falciparum [4]) |
| --- | --- | --- | --- | --- |
| C[C@H]1[C@H](OC(=O)CCC(=O)O)O[C@@H]2O[C@@]3(C)CC[C@H]4[C@H](C)CC[C@@H]1[C@@]24OO3 [ARTESUNATE] | <20 | 12.7 | 12.9 |  |
| CCc1nc(N)nc(N)c1-c1ccc(Cl)cc1 [PYRIMETHAMINE] | >50 | 0.9 | 0.5 |  |
| CCN(CC)CCCC(C)Nc1ccnc2cc(Cl)ccc12 (stereo not drawn) [CHLOROQUINE] | >50 | 4.4 | 4.9 | Active |
| Cc1[nH]c(CO)c(-c2ccc(Oc3ccc(OC(F)(F)F)cc3)cc2)c(=O)c1Cl | <1 | 0.6 | 0.6 |  |
